Assay results from the EternaBench riboswitch data.

Tested on: MS2 coat protein
Assay: apparent Kd, MS2 coat protein; higher = weaker binding; RNA-MaP array; FMN 200 µM where present
Summary of the method: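 The apparent Kd is reported as the median of filtered per-cluster binding-curve fits. To get these curves, designs transcribed by stalled E. coli RNA polymerase on Illumina sequencing-chip clusters were titrated with SNAP-549-labelled MS2 coat protein from 0.7 or 1.5 nM, doubling to 3 µM. Titrations were run without and then with constant ligand in 100 mM Tris-HCl pH 7.5, 80 mM KCl, 4 mM MgCl2, BSA, DTT, yeast tRNA and Tween-20, and green signal was normalised to red-channel RNA signal and control-cluster median Fmax.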

[1] = designed as: ON switch for flavin mononucleotide, no ligand
[2] = ligand present: flavin mononucleotide, designed as: ON switch for flavin mononucleotide
[3] = designed as: OFF switch for flavin mononucleotide, no ligand
[4] = ligand present: flavin mononucleotide, designed as: OFF switch for flavin mononucleotide

Row | Sequence | apparent Kd [1] [nM] | apparent Kd [2] [nM] | apparent Kd [3] [nM] | apparent Kd [4] [nM]
1 | AGUGUCAUCGAGAAGGCCUCAUGAACAUGAGGAUCACCCAUGUAAGAUGGGAGGAUAUCGAUGAUACAGCUACGUUUCGUAGCA | 51.1 | 31.9 |  | 
2 | UUGAAGUCAUCAGGAUAUAGUAUUAAAGACAUUUAUAUUUUCAAACAUGAGGAUCACCCAUGUCGCUAGAAGGGAUUAUAGAUU |  |  | 49.1 | 44.9
3 | CGCUACACCCAGAAGGACAUGAGGAUCACCCAUGUAGGAUAUGGGAGACACAGUCCCAUGUAGAGAAACUACGCUAGUGUAGCG | 200 | 81.4 |  | 
4 | GCGAAUUUGUGAGGAUAUACAUAAUUUAUAACUGUAGAAGGCACAAACCUCAAGACAUGAGGAUCACCCAUGUGGAAUUUCGCU |  |  | 131 | 192
5 | CAGUACUGAGGAUAUACAUGAGGAUCACCCAUGUGUUCCUGCUAGGAAACUAGCAAAAGUAGAAGGCAGUACUG |  |  | 25.2 | 532
6 | ACCGUAUGAACAUGAGGAUCACCCAUGUAUUCGAAAAGGAAUGAGGAUAUCGAUAGCAAAGCUAUCGAGAAGGCAUGGGACGGU | 255 | 60.4 |  | 
7 | UUGAAUUAUAAGGAUAUGGGAGUCGAUAGACACCCAGAAGGUAUAACAUGAGGAUCACCCAUGUGUCCUAUCUU |  |  | 22.2 | 23.4
8 | AAAAGACAUGAGGAUCACCCAUGUCUUCGGACAUGAGGAUAUGUACAGACUUCGGUCUGUACAGAAGGCAUGUCAA | 39.8 | 17.2 |  | 
9 | AAAAAGUCAGGAUAUGUCAAAGGUCACGAAAGUGACAAAGGACAGAAGGGACAUGAGGAUCACCCAUGUAAAAA |  |  | 30.2 | 46.1
10 | UGCACGAGGCAAGGAUAUGCUGACAUGAGGAUCACCCAUGUGAGCAUGGGUCUGGUACGGGAUCAGCAGAAGGUGCACCGAGGU |  |  | 36.8 | 27.4
11 | ACCUUACUGGUCAGGAUAUACAGUCUUUGGUGUGUGUAGAAGGGACAUGAGGAUCACCCAUGUAGGUUGCAGCA |  |  | 70 | 62.7
12 | CAGCGGCAAGGAUAUACAUGAGGAUCACCCAUGUGGUCCCGCUAUAGUAACUUAGCUUGUAGAAGGUGCAGCUA |  |  | 36.5 | 218
13 | CUAUUUUUACAGAAGGUUUAAUACUAUGUAUGAGAAGGAUAUGUAACAUGAGGAUCACCCAUGUUUUAUUUAUAUGAGGUUCGU |  |  | 13.4 | 11.4
14 | AUCAGCUCGUCAGGAUAUACGUCACUGCGUCAGCAGUGUGGUAAGAUCACAUGAGGAUCACCCAUGUAGAAGGGACGCGCUGAU |  |  | 13.3 | 226
15 | AAUAACAGAGGAUAUACUAUUUUAUGUAUUUAUUAUUUUGAACAUGAGGAUCACCCAUGUAGAAGGCUGAUUAA |  |  | 29.6 | 27.2
16 | GAACGUGACAUGAGGAUCACCCAUGUUGCCUUGGCCAGGUCGUAGGAUAUCCUGUUGAUUAAUUUGGAGAAGGGCGACUGGGAG | 33.5 | 12.9 |  | 
17 | UUGAGGUGCAAGAAGGAUCACAUGAGGAUCACCCAUGUAAUAUAAAGUCUCGAGAUUUUAUAUUGAUAGGAUAUUGCACCGAAC | 42.2 | 6.26 |  | 
18 | CGGGAGUCAGGAUAUACGAACAUGUCGCCAGAUGUCAAGGUACAUGAGGAUCACCCAUGUAGAAGGGAGGAGUU |  |  | 91.9 | 56.6
19 | AGGAGUAAAGGGAAUAACAUGAGGAUCACCCAUGUAUGGGAGAGAAGGCAUAUCGGAGGACGAUAUGAGGAUAUUUAAACUCUA | 62.6 | 18.7 |  | 

Row | Sequence | apparent Kd [1] [nM] | apparent Kd [2] [nM] | apparent Kd [3] [nM] | apparent Kd [4] [nM]
20 | GUGUACGUAGGAUAUACAUGAGGAUCACCCAUGUGAAUAAGAUAGAAUAAGAUAAAGUGUAGAAGGACGAGUGU |  |  | 37.3 | 30.5
21 | AUAUUUGUGUAGAAGGUACGUGAUUAGUUAUAGUAAGGAUAUACUGACAUGAGGAUCACCCAUGUAUAAAUGGUUAAAUGUUCU | 27.9 | 20 |  | 
22 | ACAUUGCGAGGAUAUACAUGAGGAUCACCCAUGUGGUAGUAGAUACGGUAGGGCUAGUGUAGAAGGUGUCAUGG |  |  | 137 | 131
23 | GAGUAGUAAGGAUAUGUCUCUGGUGGCUACGGUCACUAGAGGCAGAAGGUACAUGAGGAUCACCCAUGUUUUUU |  |  | 17.2 | 19.3
24 | UAUAUAAUAUUUCACAUGAGGAUCACCCAUGUACAUGGGAUAGAGGAUAUACAAAUAUUAGUGGUGUAGAAGGUUAAUAUAUAU |  |  | 158 | 101
25 | UCGCGGGAGCAGAAGGGACAGGCCUAUUGUCGUGAGGUCUGCACUUAACAUGAGGAUCACCCAUGUCAGGAUAUGCCCACGCGA |  |  | 4.8 | 4.94
26 | ACAUCGUGAGACAUGAGGAUCACCCAUGUGUGAUAGUGGGCACAGGAUAUCCAGACUUGGAAUCUGGAGAAGGGUGAUCGUUAA | 86.7 | 129 |  | 
27 | AAUGCACAUGAGGAUCACCCAUGUAAGACAAAGACAGGAUAUGGGCCGCAUGGCUCUGGCCCAGAAGGGUCAGUCG | 25 | 18.6 |  | 
28 | CCGGGAAUAUUAAAUACCUCAACAUGAGGAUCACCCAUGUUGCAGGAUAUCAAUGAGUUGGAAAAUGAGAAGGGCAGCGGGAGA |  |  | 5.81 | 7.34
29 | CGUAGGAUCCAGAAGGCAUGUACAUGAGGAUCACCCAUGUCGAAAGACAUGAGGAUAUGGAUCCUACGAAAAGUGCGAAAGCAC | 56.4 | 6.15 |  | 
30 | CACAGGGAUUCAGGAUAUAUUAGCCGAGGCCGCGUAGAAGGGAAAUCCUGACAUGAGGAUCACCCAUGUCGACCCGCCUUCCAC | 24.2 | 25.3 |  | 
31 | UAUUAAUACGAAGGAUAUGGUUACAUGAGGAUCACCCAUGUAUGUAUAUUGAUCUAGAUAUUUAACCAGAAGGUCGGGAGUAAA |  |  | 39 | 38.2
32 | UUUUAACAUGAGGAUCACCCAUGUGAGGAUAUCGAAAUUUAUAUUAAUAUUUAUUAAACGAGAAGGCACAUUUU |  |  | 82.2 | 80.7
33 | CCGGAAAUGGAGGAUAUAGGAGUCGAUAGACACCUAGAAGGUCAUACAUGAGGAUCACCCAUGUGUCCUACCGG |  |  | 17.2 | 19.1
34 | AACGCGUCAGGAUAUGCCAUAAAUUACCUAAUACGACCAUAGCAGAAGGGACAUGAGGAUCACCCAUGUAAAUA |  |  | 36.2 | 28.8
35 | ACCAAUGCAGGAUAUACAUGAGGAUCACCCAUGUAUAACCUACAUAGGUGAUCAUCAUGUAGAAGGGCAUUGGA |  |  | 14.6 | 15.1
36 | UGUCCAUAGCAGAAGGACAUGUAUAACCAUGAAAACAUGAGGAUCACCCAUGUAGGAUAUGCUAUGGACUAAGAGCGAAAGCUC |  |  | 8.57 | 68.8
37 | GGUAUACUGCAGGAUAUUAGCUGAGAUAUCCGCUGAGAAGGGCAGACAUGAGGAUCACCCAUGUACCGAGUAGU |  |  | 31.9 | 18.8
38 | GAGUGGUAAAGAGGAUAUGCAUUGUUAUUCACUGCAGAAGGUUUUAACAUGAGGAUCACCCAUGUAGGACUAUUCCUGUGUUUC | 14.6 | 12.5 |  | 

Row | Sequence | apparent Kd [1] [nM] | apparent Kd [2] [nM] | apparent Kd [3] [nM] | apparent Kd [4] [nM]
39 | GAGUAGAUCCGAGGAUAUACAAUCCGGAAACGGUACAUGAGGAUCACCCAUGUAGAAGGCGGAUCUACAGGUACUAAAGUACCC |  |  | 5.73 | 8.11
40 | AUAAUGCGAGGAUAUACAUGAGGAUCACCCAUGUAAUUCAAUCGGAGAGCCACAUUACGUAGAAGGUGCAUUAA |  |  | 17 | 23
41 | GGUGCGUUUGUGAGGAUAUGCUGGUCCUUGGAUCAGCAGAAGGCACAUGAGGAUCACCCAUGUGGUGUCGUCCC |  |  | 348 | 44.7
42 | CCUCCCUGAGGAUAUCCAUCCUCAUACAUGAGGAUCACCCAUGUUCAUCCGUGGCUACCCGGAGAAGGCAGCUCUG |  |  | 321 | 290
43 | CUGAUGUUAGGAUAUCAGGCGCCCGCCACUGGCAAAGCGCAUGAGAAGGGACAUGAGGAUCACCCAUGUAGUAA |  |  | 28.2 | 47.6
44 | AAUAACAGAGGAUAUACUAUUUUAUGUGUUUAUUGUUUUAAACAUGAGGAUCACCCAUGUAGAAGGCUGAAUGA |  |  | 37.6 | 54.4
45 | UGAUCUUUUGUUAGGAUAUGCUGUUUUUUUUUACAGCAGAAGGGACAUGAGGAUCACCCAUGUCUUGUCAUAAA |  |  | 11.3 | 18.6
46 | GCCCUAAAGCGGGCCGACCAUACAUGAGGAUCACCCAUGUCGAGAAGGUGCUCACGGGUGGGUGGCAAGGAUAUCGGGUCGGAA | 65.6 | 32.6 |  | 
47 | CAGCUGAAAGUCAGGAUAUCUAGAGCGAUAGCUCUAGAGAAGGGACAUGAGGAUCACCCAUGUCACUCCAGCUG |  |  | 17.1 | 20.4
48 | AACACGCUAACAAGCGACAUGAGGAUCACCCAUGUAAGGACACAGGAUAUCCGGAGUCAUAGGCCGGAGAAGGGUGAUCCUACC | 33.4 | 19.7 |  | 
49 | AAUUAAUUAAUUAAGUACAUGAGGAUCACCCAUGUAAGUGAUCAGGAUAUCAGCUCGAUUAGAGCUGAGAAGGGAUCCAUGUAC | 531 | 303 |  | 
50 | AAGUAGGUAGGAUAUACAUGGAUAUACAUUCAUGUGGAUUUACAUGAGGAUCACCCAUGUAGAAGGACCUAAUA |  |  | 118 | 30.8
51 | UUAAUUAUACAAGGAUAUCUAUUGUUCUUUCGACAUACAUGAGGAUCACCCAUGUUAAUAUAUAUAGAGAAGGUGUAUUUUCAG | 42.2 | 26.3 |  | 
52 | AGCUAGUCAGGAUAUACGAACAUGUCAAAAGACGUGAAGGGACAUGAGGAUCACCCAUGUAGAAGGGACUAGCA |  |  | 40 | 170
53 | AACUAGUCAGGAUAUACGAACAUGUCAAAAAACAUAAAGGGACAUGAGGAUCACCCAUGUAGAAGGGACUAGCA |  |  | 177 | 666
54 | UGAUACAUGAGGGUCUCCCAUGACAUGAGGAUCACCCAUGUGCAGGAUAUACGUGUGAUAAUAUAGUAGAAGGGCAGUCUAUGU |  |  | 345 | 577
55 | AACAGGACAGGAUAUACAUGAGGAUCACCCAUGUGAGAAUUAAGUAGAUUGCCACAGAGUAGAAGGGUCCUGGA |  |  | 66.6 | 91.2
56 | CAAACGUGAGGAUAUACAUGAGGAUCACCCAUGUGCUCCUCUAAACUGAAGAAGUAAUGUAGAAGGCACGUUUG |  |  | 39.2 | 17.7
